Measured values as given in ChEMBL document CHEMBL1122519, “Bispyridinamines: a new class of topical antimicrobial agents as inhibitors of dental plaque” (1984).

Experiments:
Escherichia coli [1] = assay: Antimicrobial minimum inhibitory concentration against Escherichia coli AB1932-1; format: functional
How it was run: (§1)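 Serial twofold tube dilution in tryptose phosphate broth. Each compound was prepared as a 1000 μg/mL aqueous stock and diluted in double-strength broth, then 2×10^5 cells were added. Tubes were incubated aerobically at 37 °C for 24 h. The MIC was taken as the lowest concentration with no visible growth.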

Escherichia coli [2] = assay: Minimum inhibitory concentration against Escherichia coli (Vogel); format: functional; how it was run: as §1
Escherichia coli [3] = assay: Antimicrobial minimum inhibitory concentration against Escherichia coli 100/B22; format: functional; how it was run: as §1
Klebsiella pneumoniae = assay: Minimum inhibitory concentration against Klebsiella pneumonia 39645; format: functional; how it was run: as §1
Proteus mirabilis = assay: Minimum antimicrobial inhibitory concentration against Proteus mirabilis MGH-1; format: functional; how it was run: as §1
Pseudomonas aeruginosa = assay: Minimum antimicrobial inhibitory concentration against Pseudomonas aeruginosa MGH-2; format: functional; how it was run: as §1
Staphylococcus aureus = assay: Minimum antimicrobial inhibitory concentration against Staphylococcus aureus; format: functional; how it was run: as §1
Streptococcus mutans = assay: Minimum plaque inhibitory concentration using a standard test organism, Streptococcus mutans OMZ-61; format: functional, organism-based
How it was run: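 Ceramic hydroxylapatite plates were soaked twice for 1 min each in compound at […] (aqueous), air-dried and rinsed, then hung in sucrose beef-extract medium (pH 7.0) inoculated with late-log S. mutans OMZ-61. Incubation was anaerobic at 37 °C for 24 h, and treatment plus reinoculation were repeated for a second 24 h. Plaque was stained with 1% FD&C Red No. 3 and scored visually. The value is the lowest concentration giving no plaque while medium growth matched control.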

Row | SMILES | MIC (Escherichia coli [1]) [µg/mL] | MIC (Escherichia coli [2]) [µg/mL] | MIC (Escherichia coli [3]) [µg/mL] | MIC (Klebsiella pneumoniae) [µg/mL] | MIC (Proteus mirabilis) [µg/mL] | MIC (Pseudomonas aeruginosa) [µg/mL] | MIC (Staphylococcus aureus) [µg/mL] | Concentration (Streptococcus mutans) [%]
1 | Br.Br.CCCCCCN=c1ccn(CCCCCCCCCCn2ccc(=NCCCCCC)cc2)cc1 | 1 | 2 | 2 | 3.9 | 31.3 | 31.3 | 0.2 | > 1
2 | Br.Br.CCCCCCCCCCN=c1ccn(CCCCCCCCCCCCn2ccc(=NCCCCCCCCCC)cc2)cc1 | 31.3 | 7.8 | 15.6 | 31.3 | 15.6 | 15.6 | 2 | 0.1
3 | Br.Br.CCCCCCN=c1ccn(CCCCCCCn2ccc(=NCCCCCC)cc2)cc1 | 7.8 | 15.6 | 7.8 | 15.6 | > 125 | > 125 | 0.4 | > 1
4 | Br.Br.CCCCCCN=c1ccn(CCCCCCCCn2ccc(=NCCCCCC)cc2)cc1 | 2 | 3.9 | 3.9 | 7.8 | > 250 | 125 | 0.2 | > 1
5 | Br.Br.CCCCCCCCN=c1ccn(CCCCCCCn2ccc(=NCCCCCCCC)cc2)cc1 | 1 | 2 | 1 | 1 | 7.8 | 31.3 | 0.5 | 0.005
6 | Br.Br.N=c1ccn(CCCCCCCCCCn2ccc(=N)cc2)cc1 | 31.3 | 62.5 | 62.5 | 250 | > 500 | 500 | 7.8 | > 1
7 | Br.Br.CCCCCCCCCCCCN=c1ccn(CCCCCCCCCCn2ccc(=NCCCCCCCCCCCC)cc2)cc1 | > 62.5 | > 62.5 | > 62.5 | > 62.5 | > 62.5 | > 62.5 | 15.6 | 0.1
8 | Br.Br.CCCCCCN=c1ccn(CCCCCCCCCn2ccc(=NCCCCCC)cc2)cc1 | 2 | 2 | 2 | 3.9 | 125 | 125 | 0.4 | > 1
9 | Br.Br.CCCCCCCCCCCCN=c1ccn(CCCCCCCCCCCCn2ccc(=NCCCCCCCCCCCC)cc2)cc1 | > 62.5 | > 62.5 | > 62.5 | > 62.5 | > 62.5 | > 62.5 | 31.3 | 0.1
10 | CCCCCCCCN=c1ccn(CCCCCCn2ccc(=NCCCCCCCC)cc2)cc1.Cl.Cl | 0.5 | 1 | 0.5 | 2 | 15.6 | 31.3 | 0.2 | 0.004
11 | CS(=O)(=O)O.CS(=O)(=O)O.Clc1ccc(N=c2ccn(CCCCn3ccc(=Nc4ccc(Cl)cc4)cc3)cc2)cc1 | 7.8 | 15.6 | 15.6 | > 250 | > 250 | > 125 | 7.8 | > 1
12 | Br.Br.Clc1ccc(N=c2ccn(CCCCCCCn3ccc(=Nc4ccc(Cl)cc4)cc3)cc2)cc1 | 125 | 3.9 | 3.9 | > 125 | > 125 | > 125 | 1 | > 1
13 | Br.Br.CCCCCCCCCCN=c1ccn(CCCCCCCCCn2ccc(=NCCCCCCCCCC)cc2)cc1 | 7.8 | 2 | 3.9 | 15.6 | 7.8 | 7.8 | 1 | 0.01
14 | Br.Br.CCCCCCCCCCN=c1ccn(CCCCCCCCn2ccc(=NCCCCCCCCCC)cc2)cc1 | 7.8 | 2 | 3.9 | 3.9 | 7.8 | 7.8 | 1 | 0.01
15 | Br.Br.c1cn(CCCCCCCn2ccc(=NC3CCCCC3)cc2)ccc1=NC1CCCCC1 | 125 | > 125 | > 125 | > 125 | > 125 | 125 | 7.8 | > 1
16 | Br.Br.N=c1ccn(CCCCCCCCCCCCn2ccc(=N)cc2)cc1 |  | > 62.5 |  | > 62.5 | > 125 | > 62.5 | 2 | > 1
17 | Br.Br.Clc1ccc(N=c2ccn(CCCCCn3ccc(=Nc4ccc(Cl)cc4)cc3)cc2)cc1 | 31.3 | 125 | 125 | > 125 | > 125 | > 125 | 7.8 | > 1
18 | Br.Br.CCCCCCCCCCCCN=c1ccn(CCCCCCCn2ccc(=NCCCCCCCCCCCC)cc2)cc1 | 62.5 | 62.5 | 62.5 | > 62.5 | 62.5 | 62.5 | 3.9 | 0.1
19 | Br.Br.Clc1ccc(N=c2ccn(CCCCCCCCCn3ccc(=Nc4ccc(Cl)cc4)cc3)cc2)cc1 | 1 | 1 | 2 | 7.8 | > 125 | 125 | 0.6 | > 1
20 | Br.Br.c1cn(CCCCCCCCCn2ccc(=NC3CCCCC3)cc2)ccc1=NC1CCCCC1 | 31.3 | 31.3 | 31.3 | 125 | > 500 | 500 | 1 | > 1
21 | CS(=O)(=O)O.CS(=O)(=O)O.Clc1ccc(N=c2ccn(CCCCCCn3ccc(=Nc4ccc(Cl)cc4)cc3)cc2)cc1 | 3.9 | 15.6 | 15.6 | 500 | 500 | 500 | 3.9 | > 1
22 | CS(=O)(=O)O.CS(=O)(=O)O.Clc1ccc(N=c2ccn(CCCCCCCCn3ccc(=Nc4ccc(Cl)cc4)cc3)cc2)cc1 | 1.6 | 3.1 | 3.1 | 31.3 | 125 | 125 | 0.4 | > 1
23 | Br.Br.CCCCCCN=c1ccn(CCCCn2ccc(=NCCCCCC)cc2)cc1 | 62.5 | 125 | 125 | > 125 | > 125 | > 250 | 7.8 | 

Further lines, with some results ahead:

Row | MIC (Escherichia coli [1]) [µg/mL] | MIC (Escherichia coli [2]) [µg/mL] | MIC (Escherichia coli [3]) [µg/mL] | MIC (Klebsiella pneumoniae) [µg/mL] | MIC (Proteus mirabilis) [µg/mL] | MIC (Pseudomonas aeruginosa) [µg/mL] | MIC (Staphylococcus aureus) [µg/mL] | SMILES | Concentration (Streptococcus mutans) [%]
24 | 1 | 1 | 1 | 7.8 | 125 | 125 | 0.3 | Br.Br.CCCCC(CC)CN=c1ccn(CCCCCCCCCn2ccc(=NCC(CC)CCCC)cc2)cc1 (stereo unspecified) | 0.004
25 | 0.4 | 1.5 | 0.8 | 3 | 12.1 | 48.4 | 0.2 | Br.Br.CCCCC(CC)CN=c1ccn(CCCCCCCCCCn2ccc(=NCC(CC)CCCC)cc2)cc1 (stereo unspecified) | 0.003
26 | 2 | 7.8 | 3.9 | 125 | > 125 | > 250 | 0.5 | Br.Br.CCCCC(CC)CN=c1ccn(CCCCCCn2ccc(=NCC(CC)CCCC)cc2)cc1 (stereo unspecified) | > 1
27 | 1 | 2 | 2 | 2 | 62.6 | 31.3 | 0.5 | CCCCCCCN=c1ccn(CCCCCCCCn2ccc(=NCCCCCCC)cc2)cc1.Cl.Cl | 0.1
28 | 7.8 | 15.6 | 15.6 | > 125 | > 125 | > 125 | 0.2 | Br.Br.c1cn(CCCCCCCCCCn2ccc(=NC3CCCCC3)cc2)ccc1=NC1CCCCC1 | > 1
29 | 2 | 2 | 7.8 | 3.9 | 2 | 7.8 | 1 | Br.Br.CCCCCCCCCCN=c1ccn(CCCCCCn2ccc(=NCCCCCCCCCC)cc2)cc1 | 0.01
30 | 1 | 1 | 1 | 2 | 15.6 | 3.9 | 1 | CCCCCCCCN=c1ccn(CCCCCCCCCn2ccc(=NCCCCCCCC)cc2)cc1.Cl.Cl | 0.003
31 |  | 250 |  | 500 | > 500 | > 500 | 31.3 | Br.Br.N=c1ccn(CCCCCCCCCn2ccc(=N)cc2)cc1 | > 1
32 | 7.8 | 15.6 | 15.6 | > 125 | > 125 | 125 | 0.5 | Br.Br.CCCCC(CC)CN=c1ccn(CCCCCn2ccc(=NCC(CC)CCCC)cc2)cc1 (stereo unspecified) | > 1
33 | > 500 | > 500 | > 500 | > 500 | > 500 | > 500 | 125 | Br.Br.c1cn(CCCCCn2ccc(=NC3CCCCC3)cc2)ccc1=NC1CCCCC1 | > 1
34 | 31.3 | 125 | 62.5 | > 125 | > 250 | > 125 | 2 | Br.Br.CCCCCCN=c1ccn(CCCCCn2ccc(=NCCCCCC)cc2)cc1 | 
